Measurements from ChEMBL document CHEMBL1681707, “Thienopyrrole acetic acids as antagonists of the CRTH2 receptor” (Bioorg Med Chem Lett, 2011).
One block for each compound: values may come before it.

What was measured:
[1] = Metabolic stability in rat liver microsomes assessed as compound remaining after 30 mins; type: ADME, Microsome; conditions: read-out: Stability
Summary of the method: (§1)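 Incubation with rat or human liver microsomes for 30 min. Percent of parent remaining at 30 min reported.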

[2] = molecular target: Voltage-gated inwardly rectifying potassium channel KCNH2 (Homo sapiens, UniProt Q12809); assay: Displacement of [3H]Dofetilide from human hERG potassium channel expressed in HEK293 cell membranes
Voltage-gated inwardly rectifying potassium channel KCNH2, sequence (Q12809 whole entry): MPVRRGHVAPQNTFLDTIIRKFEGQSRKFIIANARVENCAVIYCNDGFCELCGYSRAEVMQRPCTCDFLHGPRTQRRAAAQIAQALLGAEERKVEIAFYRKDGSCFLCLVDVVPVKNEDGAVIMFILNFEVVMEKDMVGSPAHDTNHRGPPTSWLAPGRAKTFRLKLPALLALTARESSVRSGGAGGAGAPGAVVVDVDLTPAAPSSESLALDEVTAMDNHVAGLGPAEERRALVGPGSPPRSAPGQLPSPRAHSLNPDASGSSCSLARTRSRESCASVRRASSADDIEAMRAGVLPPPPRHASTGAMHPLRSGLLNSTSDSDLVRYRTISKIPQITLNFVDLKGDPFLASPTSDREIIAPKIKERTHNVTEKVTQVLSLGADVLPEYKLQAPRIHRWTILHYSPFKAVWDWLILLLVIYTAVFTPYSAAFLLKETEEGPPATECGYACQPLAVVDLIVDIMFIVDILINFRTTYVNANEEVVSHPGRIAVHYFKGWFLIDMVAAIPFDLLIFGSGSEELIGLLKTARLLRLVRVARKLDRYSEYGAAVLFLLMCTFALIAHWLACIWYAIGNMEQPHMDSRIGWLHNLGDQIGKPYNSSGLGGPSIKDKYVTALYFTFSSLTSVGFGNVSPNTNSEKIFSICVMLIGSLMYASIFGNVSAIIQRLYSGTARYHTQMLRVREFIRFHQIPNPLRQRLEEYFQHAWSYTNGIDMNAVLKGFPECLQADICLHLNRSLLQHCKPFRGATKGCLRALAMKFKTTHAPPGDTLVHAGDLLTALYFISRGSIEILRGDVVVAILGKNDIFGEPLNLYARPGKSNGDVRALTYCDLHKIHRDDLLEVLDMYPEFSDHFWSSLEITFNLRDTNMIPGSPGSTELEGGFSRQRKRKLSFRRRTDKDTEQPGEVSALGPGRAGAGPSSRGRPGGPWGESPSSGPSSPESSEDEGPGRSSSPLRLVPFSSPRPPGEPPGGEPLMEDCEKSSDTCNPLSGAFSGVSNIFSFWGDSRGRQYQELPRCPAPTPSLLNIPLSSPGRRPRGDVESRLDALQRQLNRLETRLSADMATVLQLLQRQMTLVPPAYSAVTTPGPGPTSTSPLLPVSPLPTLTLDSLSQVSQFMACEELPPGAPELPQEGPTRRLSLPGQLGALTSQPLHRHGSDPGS

[3] = molecular target: T1, Prostaglandin D2 receptor 2 (Homo sapiens, UniProt Q9Y5Y4); assay: Displacement of [3H]PGD2 from human CRTH2 receptor expressed in HEK293 cell membranes
T1 sequence (Q9Y5Y4 whole entry): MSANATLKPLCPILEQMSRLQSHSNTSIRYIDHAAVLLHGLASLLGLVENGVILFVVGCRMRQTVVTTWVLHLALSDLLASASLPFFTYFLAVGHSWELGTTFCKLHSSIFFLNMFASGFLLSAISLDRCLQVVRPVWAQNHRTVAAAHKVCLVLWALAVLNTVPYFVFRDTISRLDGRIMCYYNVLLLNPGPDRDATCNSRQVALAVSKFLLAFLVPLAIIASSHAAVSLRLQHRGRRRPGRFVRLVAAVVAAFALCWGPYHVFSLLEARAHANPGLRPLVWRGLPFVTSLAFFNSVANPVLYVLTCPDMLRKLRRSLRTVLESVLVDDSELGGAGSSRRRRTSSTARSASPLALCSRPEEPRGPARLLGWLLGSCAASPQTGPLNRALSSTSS
Summary of the method: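 Radioligand binding on membranes from HEK293.F cells transiently transfected with human CRTH2 cDNA. Test compounds dissolved in DMSO, run at 1% (v/v) final DMSO. PGD2 used at 1 μM final concentration. Values are means of n = 2-4 experiments.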

[4] = molecular target: T2, Prostaglandin D2 receptor (Homo sapiens, UniProt Q13258); assay: Displacement of [3H]PGD2 from human DP1 receptor expressed in HEK293 cell membranes
T2 sequence (Q13258 whole entry): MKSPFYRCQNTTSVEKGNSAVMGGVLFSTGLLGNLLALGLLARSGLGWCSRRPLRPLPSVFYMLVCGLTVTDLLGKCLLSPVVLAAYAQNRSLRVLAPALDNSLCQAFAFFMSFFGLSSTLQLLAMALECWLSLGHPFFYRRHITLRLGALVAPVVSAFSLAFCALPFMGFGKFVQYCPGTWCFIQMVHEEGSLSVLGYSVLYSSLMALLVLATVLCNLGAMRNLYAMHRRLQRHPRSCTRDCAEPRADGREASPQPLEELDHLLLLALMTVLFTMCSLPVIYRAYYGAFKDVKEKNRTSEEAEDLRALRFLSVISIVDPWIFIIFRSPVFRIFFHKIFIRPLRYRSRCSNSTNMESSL
Summary of the method: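 Radioligand binding on membranes from HEK293 cells expressing human DP-1. Test compounds dissolved in DMSO, run at 1% (v/v) final DMSO. PGD2 used at 1 μM final concentration.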

[5] = Metabolic stability in human liver microsomes assessed as compound remaining after 30 mins; type: ADME, Microsome; conditions: read-out: Stability; summary of the method: as §1
[6] = molecular target: T1, Prostaglandin D2 receptor 2; assay: Antagonist activity at human CRTH2 receptor expressed in CHO/Ga16 cells co-expressing Galpha16 protein assessed as calcium flux by FLIPR assay; type: functional, cell-based
Summary of the method: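 CHO cells co-expressing Gα16 and stably transfected with human CRTH2; antagonism read as calcium flux; IC50 determined.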

[7] = Cmax in BALB/c mouse at 30 mg/kg, po administered through 0.2 % Tween 80/0.5 % HPMC formulation; type: ADME, organism-based; design: dose 30 mg/kg, route oral; conditions: in vivo
Summary of the method: (§2)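 Oral dosing at 30 mpk in female BALB/c mice, given as a solution in 0.2% Tween 80/0.5% HPMC, as an early bioavailability assessment.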

[8] = AUC in BALB/c mouse at 30 mg/kg, po administered through 0.2 % Tween 80/0.5 % HPMC formulation; type: ADME, organism-based; design: dose 30 mg/kg, route oral; conditions: plasma; summary of the method: as §2

Structure (SMILES): Cc1c(CC(=O)O)c2ccsc2n1Cc1ccc(S(=O)(=O)N(C)C2CCCCC2)cc1
- remaining at 0.5 h [1]: 57%
- IC50 [2]: 31000 nM
- IC50 [3]: 20 nM
- IC50 [4]: > 50000 nM
- remaining at 0.5 h [5]: 62%

Structure (SMILES): CS(=O)(=O)c1ccc(S(=O)(=O)n2cc(CC(=O)O)c3sccc32)cc1
- IC50 [3]: 5000 nM

Structure (SMILES): Cc1cc2c(CC(=O)O)c(C)n(Cc3ccc(S(C)(=O)=O)cc3)c2s1
- IC50 [3]: 1800 nM

Structure (SMILES): Cc1c(CC(=O)O)c2ccsc2n1Cc1ccc(S(C)(=O)=O)cc1
- IC50 [6]: 130 nM
- remaining at 0.5 h [1]: 90%
- IC50 [2]: 31000 nM
- IC50 [3]: 50 nM
- IC50 [4]: > 50000 nM
- remaining at 0.5 h [5]: 91%

Structure (SMILES): Cc1c(CC(=O)O)c2ccsc2n1S(=O)(=O)c1ccc(C#N)cc1
- IC50 [3]: 3000 nM

Structure (SMILES): Cc1c(CC(=O)O)c2ccsc2n1S(=O)(=O)c1ccc(C(F)(F)F)cc1
- IC50 [3]: 1130 nM

Structure (SMILES): Cc1cc2c(CC(=O)O)c(C)n(Cc3ccc(S(C)(=O)=O)cc3Cl)c2s1
- IC50 [3]: 330 nM

Structure (SMILES): Cc1c(CC(=O)O)c2ccsc2n1Cc1ccc(S(C)(=O)=O)cc1Cl
- remaining at 0.5 h [1]: 99%
- IC50 [2]: 45000 nM
- IC50 [3]: 10 nM
- IC50 [4]: > 50000 nM
- remaining at 0.5 h [5]: 97%

Structure (SMILES): Cc1c(CC(=O)O)c2ccsc2n1S(=O)(=O)c1ccccc1
- IC50 [3]: 2750 nM

Structure (SMILES): Cc1c(CC(=O)O)c2ccsc2n1S(=O)(=O)c1ccc(S(C)(=O)=O)cc1
- Cmax [7]: 7800 ng/mL
- remaining at 0.5 h [1]: 100%
- IC50 [2]: > 100000 nM
- IC50 [3]: 90 nM
- IC50 [4]: > 50000 nM
- AUC [8]: 16400 ng·h/mL
- remaining at 0.5 h [5]: 100%

The remaining compounds from weak to strong by IC50 [3], led by results:

- IC50 [3]: 4000 nM
Structure (SMILES): CS(=O)(=O)c1ccc(S(=O)(=O)n2cc(CC(=O)O)c3ccsc32)cc1

- IC50 [3]: 1630 nM
Structure (SMILES): Cc1c(CC(=O)O)c2ccsc2n1S(=O)(=O)c1ccc(F)cc1

- IC50 [3]: 1500 nM
Structure (SMILES): Cc1csc2c1c(CC(=O)O)c(C)n2Cc1ccc(S(C)(=O)=O)cc1

- IC50 [3]: 1300 nM
Structure (SMILES): Cc1csc2c1c(CC(=O)O)c(C)n2S(=O)(=O)c1ccc(S(C)(=O)=O)cc1

- IC50 [3]: 390 nM
Structure (SMILES): Cc1c(CC(=O)O)c2ccsc2n1S(=O)(=O)c1ccc(S(=O)(=O)N2CCCC2)cc1

- IC50 [3]: 230 nM
Structure (SMILES): Cc1c(CC(=O)O)c2ccsc2n1S(=O)(=O)c1ccc(S(=O)(=O)N2CCOCC2)cc1

- IC50 [3]: 190 nM
Structure (SMILES): Cc1c(CC(=O)O)c2ccsc2n1Cc1ccc(S(=O)(=O)N(C)C)cc1

- IC50 [3]: 70 nM
Structure (SMILES): Cc1c(CC(=O)O)c2ccsc2n1Cc1ccc(S(=O)(=O)N2CCOCC2)cc1
